These results are taken from ChEMBL document CHEMBL4513216, “Probing the Open Global Health Chemical Diversity Library for Multistage-Active Starting Points for Next-Generation Antimalarials” (ACS Infect Dis, 2020).

This series in a line: Toxicity liver stage against HepG2, at 10uM. It is filed as cell-based. The arrangement: test concentration 10 uM, cell line HepG2-A16-CD81EGFP. As to conditions: human, HepG2-A16-CD81EGFP cells; read-out: INHIBITION
Summed up:
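Uninfected HepG2-A16-CD81EGFP cells, 3 × 10^3 per well, 1536-well, plated on prespotted compound at 10 μM final, parasite-free screening media added to match infected plates; puromycin 10 μM positive, DMSO 0.5% negative; run in parallel with 48 h PbLuc assay at 37 °C, 5% CO2; viability by CellTiter-Glo luminescence, normalized to controls.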
Turning to `CC(C)(C)n1ncc2c(=O)n(CC(=O)NCc3ccccc3)cnc21`, the cytotoxicity at 10 µM worked out at 42%. With `Cc1cccc(OC2CCN(C(=O)NCc3cc[nH]n3)CC2)c1C`, the cytotoxicity at 10 µM turned out to be 7.41%.

`CCS(=O)(=O)N1CCc2ccc(NC(=O)Nc3cccc(C)c3)cc21`: the cytotoxicity at 10 µM is 42.3%.

Take `CCCSc1nn(CCN(C)C)c2nc3sc(C)c(CC)c3c(=O)n12`: the cytotoxicity at 10 µM was determined as 16.4%. Turning to `CC(C)n1ncc2c1NC(=O)CC21C(=O)Nc2cc(Cl)cc(Cl)c21` (centres undefined), the cytotoxicity at 10 µM amounted to 19.1%.

`Nc1nc2c(c(NC(=O)Nc3cccc(Cl)c3)n1)CCCC2`: the cytotoxicity at 10 µM was -2.8%. The value for `O=S(=O)(c1ccc(Cl)s1)N1CCN(Cc2nc(-c3ccco3)cs2)CC1` was 47.6%; that for `CC(C)(C)NC(=O)N1CCC(Oc2ccc(C(F)(F)F)cn2)CC1` was 6.91%; that for `CCS(=O)(=O)N1CCc2ccc(NC(=O)Nc3cccc(SC)c3)cc21` was 37.7%. As for `Cc1cc(C)n(C2=NC(NCCC(C)C)c3c(sc4c3CCCC4)N2)n1` (centres undefined), the cytotoxicity at 10 µM stood at 25%. For `Cc1nn(C)c2c(=O)n(C(C)C)c(NCCc3ccccc3)nc12`, the cytotoxicity at 10 µM turned out to be 65.3%. As to `Cc1ccc(-c2noc(C3CCN3C(=O)c3cc[nH]n3)n2)s1` (centres undefined), the cytotoxicity at 10 µM stood at 8.47%.

Turning to `CC(C)Nc1cc(-c2c[nH]nc2C2CCN(C(=O)C3CC3)C2)ccn1` (centres undefined), the cytotoxicity at 10 µM was determined as 85%. Turning to `CC(C)CNc1cc(-c2c[nH]nc2C2CCN(C(=O)C3CC3)C2)ccn1` (centres undefined), the cytotoxicity at 10 µM came out at 83.8%. In the case of `COc1ccc(CC(=O)NC(C)c2nc3cccnc3n2C(C)C)cc1` (centres undefined), the cytotoxicity at 10 µM is -11.7%. For `CN(C)C(=O)C1CN(Cc2ccccn2)CCN(S(C)(=O)=O)C1` (centres undefined), the cytotoxicity at 10 µM came to 26.9%. Next, `O=c1c(Cc2ccc(Cl)cc2Cl)c(O)ccn1CC1CC1`: 13.6%; `CCN1CCC(NC(=O)CNC(C)Cn2cccn2)CC1` (centres undefined): 9.19%; `CCOCCOC(C)C(=O)Nc1nccn1Cc1ccccc1` (centres undefined): 3.94%. For `Cc1ccc(OCCCC(=O)Nc2nonc2C)cc1C`, the cytotoxicity at 10 µM is 7.03%. Next, `COCc1ccccc1NCc1csc(NC(C)=O)n1`: -1.36%; `CC(Cc1ccco1)NC(=O)NCc1ncnn1C` (centres undefined): 2.02%; `CC1CCN(C(=O)CSCCN2CCOCC2)CC1`: 1.89%. Take `COCC(O)CN(C)c1cc(C(F)(F)F)nc(-c2cccnc2)n1` (centres undefined): the cytotoxicity at 10 µM amounted to 7.02%. The value for `CCOc1ccc(-c2nc(CN(C)Cc3c(C)noc3C)cs2)cc1` was 38.6%; that for `COc1c(Cl)cccc1NCc1csc(NC(C)=O)n1` was 57.8%. Consider `N#Cc1c(Cl)nsc1NCc1cccnc1OC1CCCC1`, for which the cytotoxicity at 10 µM was 27.1%. Regarding `O=C(NCC1(O)CCSC1)c1ccoc1` (centres undefined), the cytotoxicity at 10 µM was -12.7%.

For `CCN(CC1CN(Cc2nc(C3CC3)no2)CCO1)c1cccnn1` (centres undefined), the cytotoxicity at 10 µM is 14.9%. The value for `O=C(CSc1nncs1)N1CCN(Cc2ccc(Cl)cc2)CC1` was 21.9%; that for `CCc1noc(C(C)N(C)CC(=O)Nc2ccc(Cl)c(C(F)(F)F)c2)n1` (centres undefined) was 50.1%; that for `NC(=O)c1ccc(N2CCCCC2)c(NC(=O)c2ccc(F)cc2F)c1` was -0.0472%. For `COc1ccccc1CN(C)C(=O)CN1CC(n2nc(C)cc2C)C1`, the cytotoxicity at 10 µM is 21.3%. Next, `COc1ccc(C(=O)NCCCOC(C)c2ccccc2)c(OC)c1` (centres undefined): -17.3%; `CCCc1n[nH]c(C2CN(C(=O)CCCn3ccnc3C)CCO2)n1` (centres undefined): 6.03%. The value for `Cc1cnn(-c2cccc(N3CCN(c4cc(C)nc(C)n4)CC3)n2)c1` was 7.82%; that for `N#Cc1cnc2ccccc2c1N1CCN(C(=O)C2CCC2)CC1` was -2.3%.

As to `CN(CCN1CCCC1=O)S(=O)(=O)CC1CCCC1`, the cytotoxicity at 10 µM came to 10.4%. For `CC1(C)CN=C(N2CCN(CCCN3CCOCC3)CC2)S1`, the cytotoxicity at 10 µM was -17.6%. The value for `CN(CCc1cccc2ccccc12)Cc1nc(N)nc(N(C)C)n1` was 4.19%. As for `c1nc(NCC2(N3CCOCC3)CCSC2)c2sccc2n1` (centres undefined), the cytotoxicity at 10 µM was 59.7%.

As to `O=S1(=O)CCN2C(=N1)Oc1ccc(S(=O)(=O)N3CCCC3)cc12`, the cytotoxicity at 10 µM was 18.2%. Next, `CS(=O)(=O)c1cccc(C(=O)NCC2(c3ccccc3)CC2)c1`: 1.47%; `Cc1ccc(-c2nc(CN(Cc3cccs3)C3CCS(=O)(=O)C3)cs2)o1` (centres undefined): 11.4%; `CC(C)CN1CCC(NC(C)c2ccccc2-n2cccn2)CC1` (centres undefined): 1.06%. In the case of `O=C(CN1CCCC(c2ccn[nH]2)C1)Nc1nc2c(s1)CCCC2` (centres undefined), the cytotoxicity at 10 µM is -43.3%.

In the case of `NC(=O)c1ccc(N2CCCCC2)c(NC(=O)c2cc(Br)ccc2F)c1`, the cytotoxicity at 10 µM was -12.9%. On to `CC(C)NC(=O)C1CN(C(=O)N(C)C)CC12CCOCC2` (centres undefined), for which the cytotoxicity at 10 µM was -110%. With `O=C(Nc1ccccc1)N1CCc2nc(C(=O)N3CCCC3)sc2CC1`, the cytotoxicity at 10 µM is 11.3%. Take `CN(C)C(=O)CN1CCC2(COCc3cnc(-c4ccccc4)nc32)C1` (centres undefined): the cytotoxicity at 10 µM was -96.7%. As to `O=C1O[C@@H]2CN(c3ccccn3)C[C@@H]2N1CCCc1ccc(F)cc1`, the cytotoxicity at 10 µM was -2.88%. Consider `FC(F)(F)c1cccc(OC2CCN(Cc3c[nH]cn3)CC2)c1`, for which the cytotoxicity at 10 µM was -47.8%.

Regarding `Cc1nc(C)c(CCN2CCC(Oc3ccccc3F)CC2)s1`, the cytotoxicity at 10 µM was 42.9%. Turning to `Cc1ccc(Sc2ccc(CN3CCC4(CCCNC4=O)C3)o2)cc1` (centres undefined), the cytotoxicity at 10 µM was -3.68%.

For the compound `CCC(NC(=O)c1cc(CC(C)C)nn1C)c1cccc(C)n1` (centres undefined), the cytotoxicity at 10 µM is -116%.

With `CCCc1nc(C(=O)NCCN2CCC(c3ccccc3C)C2)cs1` (centres undefined), the cytotoxicity at 10 µM is -37.9%. As to `CNc1ccnc(N(C)Cc2cc(-c3cccs3)n[nH]2)n1`, the cytotoxicity at 10 µM was -4.57%. Consider `N#Cc1cccnc1N1CCCC(CO)(Cc2ccc(F)cc2)C1` (centres undefined), for which the cytotoxicity at 10 µM was 3.3%. Take `CCc1nc2c(N3CCC4(CC3)CC(=O)N(CC(C)C)C4)ncnc2o1`: the cytotoxicity at 10 µM came out at 16.2%. Next, `CC(=O)N1CCN(Cc2cccc3c2sc2ccccc23)CC(O)C1` (centres undefined): -12.9%.

As for `CCCNC(=O)c1ccc(S(=O)(=O)NCC2(COC)CCCC2)cc1`, the cytotoxicity at 10 µM was -31.2%.

Take `CC(C)c1cc(C(=O)NCCc2nc3c(s2)CCC3)n(C)n1`: the cytotoxicity at 10 µM stood at 54.2%. Consider `COc1ccccc1OC1CN(C(=O)c2c(C)nc3ccc(C)cn23)C1`, for which the cytotoxicity at 10 µM was -0.376%.

In the case of `Cc1cc(C(=O)NC2CCCc3c2cnn3-c2cccc(C)c2C)[nH]n1` (centres undefined), the cytotoxicity at 10 µM turned out to be 51.4%. In the case of `Cc1cc(CN(C)CC2CCCN(CCc3ccc(Cl)cc3)C2)[nH]n1` (centres undefined), the cytotoxicity at 10 µM was -12.5%. Take `C=Cc1ccc(CN2C(=O)C3(CCNCC3)Nc3ccccc32)cc1`: the cytotoxicity at 10 µM was determined as 3.39%. The value for `Cc1nc(C(=O)N2CCN(c3ccc(Cl)c(Cl)c3)CC2)cs1` was 2.35%; that for `CC(C)(C)n1ncc2c1NC(=O)CC2c1cccc(F)c1` (centres undefined) was -8.81%. Next, `CN(C)c1nc2c(c(N3CCC4(CC3)CNC(=O)C4)n1)CCCC2`: 0.995%; `Nc1nc(CCC(=O)N2CCOC(CC3CCCCC3)C2)cs1` (centres undefined): -9.18%; `Cc1ccc(-c2noc(CN3CCC(N4CCNC4=O)CC3)n2)cc1`: 31%.

`Cc1ccc(-c2noc(CN3CC(n4cc(C)cn4)C3)n2)cc1`: the cytotoxicity at 10 µM is -3.86%.

For the compound `Cc1noc(NC(=O)c2cccc(Br)c2)n1`, the cytotoxicity at 10 µM is -5.3%. In the case of `CCc1nc(CN2CCCN(c3nn4cc(C)nc4s3)CC2)no1`, the cytotoxicity at 10 µM is -14.7%. For `COc1c(CNCc2ccnc(N3CCCCC3)c2)c(C)nn1C`, the cytotoxicity at 10 µM came out at 10.1%. Take `Cc1noc(NC(=O)c2ccc(Br)s2)n1`: the cytotoxicity at 10 µM is -1.35%.

As for `Cc1cc(CN2CCN(C(c3ccccc3)c3ccccc3)CC2)no1`, the cytotoxicity at 10 µM was -6.56%. Consider `CC1CN(CC2CCCCC2)CCN1c1ccc2nncn2n1` (centres undefined), for which the cytotoxicity at 10 µM came to 13.8%. On to `Cc1nccn1CCCn1cncc1-c1ccc2c(c1)CCC(C)N2C` (centres undefined), for which the cytotoxicity at 10 µM was -4.98%. As to `Cc1ccc(CN(CCCn2ccnc2)Cc2cc(F)ccc2F)s1`, the cytotoxicity at 10 µM is -13.2%. The value for `Fc1cccc(O[C@@H]2C[C@H]3CN(Cc4ccccn4)CCN3C2)c1` was -154%. For `CCS(=O)(=O)N1C[C@@H]2CN(Cc3cccs3)CCO[C@@H]2C1`, the cytotoxicity at 10 µM is -138%.

Regarding `CN(C)C(=O)c1n[nH]c2c1CN(Cc1nccs1)CC2`, the cytotoxicity at 10 µM was -150%. Consider `CC(C)NC1CCc2[nH]c(=O)ccc2C1` (centres undefined), for which the cytotoxicity at 10 µM came to 3.64%. In the case of `Fc1cccc(O[C@@H]2C[C@H]3CN(Cc4ccncc4)CCN3C2)c1`, the cytotoxicity at 10 µM is -143%. Next, `Cc1ccc(O[C@@H]2C[C@H]3CN(C(=O)Cc4ccccn4)CCN3C2)cc1`: -59%; `CCCS(=O)(=O)N1CCC2(CC1)CN(CC1CCOC1)c1ccccc12` (centres undefined): -101%; `O=C(c1ccco1)N1C[C@@H]2CCN(c3cccnc3)C[C@@H]2C1`: -68.3%. For the compound `COCCN1CCC2(CC1)CC(N1CCOCC1)c1cc(C)ccc12` (centres undefined), the cytotoxicity at 10 µM is -106%. As to `Cc1ccc(N2CCO[C@H]3CN(Cc4cccs4)C[C@H]32)nn1`, the cytotoxicity at 10 µM is -75.6%. The value for `CCc1ccc(CN2C[C@@H]3OCCN(c4ccnc(N(C)C)n4)[C@@H]3C2)o1` was 61.8%; that for `Cc1ccc(N2CCC3(CN(Cc4ccncc4)CCC3(F)F)C2)nn1` (centres undefined) was 28.6%; that for `c1ccc(-c2cc(CN3C[C@H]4CC[C@@H](C3)N(CC3CCC3)C4)on2)cc1` was 3.27%. Regarding `COc1ccc(NS(=O)(=O)C=c2[nH]c(=O)n3cccc3c2=O)cc1Cl`, the cytotoxicity at 10 µM is -1.47%.
